Results gathered from unrelated publications.
Compare with care: the assays were run in different laboratories.
Target: MAP/microtubule affinity-regulating kinase 4 (MARK4, Homo sapiens, UniProt Q96L34)
Read-out: enzyme activity
Action: inhibitor
Sequence (Q96L34 1-752, as in one of the studies): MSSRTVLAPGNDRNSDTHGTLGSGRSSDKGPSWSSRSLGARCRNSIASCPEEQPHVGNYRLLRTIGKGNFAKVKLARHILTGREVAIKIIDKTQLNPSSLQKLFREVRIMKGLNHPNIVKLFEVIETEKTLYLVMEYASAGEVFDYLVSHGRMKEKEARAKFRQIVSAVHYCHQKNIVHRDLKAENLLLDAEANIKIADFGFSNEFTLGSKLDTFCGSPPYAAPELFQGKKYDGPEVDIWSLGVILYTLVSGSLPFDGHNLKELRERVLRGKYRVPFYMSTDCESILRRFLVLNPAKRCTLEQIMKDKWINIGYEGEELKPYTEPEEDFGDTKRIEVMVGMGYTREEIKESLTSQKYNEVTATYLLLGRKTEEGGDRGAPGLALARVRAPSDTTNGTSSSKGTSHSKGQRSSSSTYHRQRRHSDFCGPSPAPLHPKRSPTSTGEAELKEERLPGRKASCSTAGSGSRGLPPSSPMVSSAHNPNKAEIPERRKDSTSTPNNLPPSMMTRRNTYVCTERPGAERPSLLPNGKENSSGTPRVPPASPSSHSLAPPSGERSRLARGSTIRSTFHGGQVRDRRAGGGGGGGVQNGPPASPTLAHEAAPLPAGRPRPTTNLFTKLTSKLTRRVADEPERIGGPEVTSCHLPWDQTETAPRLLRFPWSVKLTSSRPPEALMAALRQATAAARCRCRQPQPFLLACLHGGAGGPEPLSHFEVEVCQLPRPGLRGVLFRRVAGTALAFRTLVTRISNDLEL

| SMILES | assay | conditions | remaining activity |
| --- | --- | --- | --- |
| NS(=O)(=O)c1ccc(CNc2ccnc(Nc3cccc(NC(=O)N4CCCC4)c3)n2)cc1 | radiometric | 1 µM | 99% |
| CC(C)(C)c1nc(-c2cccc(NS(=O)(=O)c3c(F)cccc3F)c2F)c(-c2ccnc(N)n2)s1 | radiometric | 1 µM | 84% |
| COc1cc(Nc2cnc(C#N)c(O[C@H](C)CN(C)C)n2)ncc1-c1cnn(C)c1 | radiometric | 1 µM | 105% |
| CC(C)(C)c1nc2c(s1)c1nc(N)ncc1c1ccc(NS(=O)(=O)c3c(F)cccc3F)c(F)c12 | radiometric | 1 µM | 88% |
| Cc1nn(CC(F)(F)F)cc1Nc1nccc(NCCCNC(=O)C2CCC2)n1 | radiometric | 1 µM | 113% |
| Cc1ccc(C(=O)Nc2ccc(CN3CCN(C)CC3)c(C(F)(F)F)c2)cc1C#Cc1cnc2cccnn12 |  | 23.5 nM | 94% |
| O=C(Nc1cnn(-c2csc(C(=O)NC3COC3)c2)c1)Nc1c(F)cccc1Cl |  | 5 µM | 97.9% |
| FC(F)c1nc2ccccc2n1-c1nc(N2CCOCC2)nc(N2CCOCC2)n1 |  | 10 µM | 89% |
| Cc1nn(CC(F)(F)F)cc1Nc1nccc(NCc2ccc(S(N)(=O)=O)cc2)n1 | radiometric | 1 µM | 101% |
| Cc1sc(C(=O)NC2COC2)cc1-n1cc(NC(=O)Nc2c(F)cccc2Cl)cn1 |  | 10 µM | 108% |
| COc1cc(Cl)c(C(=O)N[C@@H](CN[C@H]2CC[C@@H](N)CC2)Cc2ccc(C#N)cc2)cc1-c1ccc(CN[C@H](C)c2ccc(C)cc2)o1 |  | 1 µM | 91% |
| CC(C)(O)[C@H]1CC[C@H](Nc2ccc3ncc(-c4cccc(C(F)(F)F)c4)n3n2)CC1 |  | 1 µM | 97.8% |
| Cc1nn(CC(F)(F)F)cc1Nc1ncc(C2CC2)c(NCCc2c[nH]cn2)n1 | radiometric | 1 µM | 88% |
| Cn1c(=O)n(-c2ccc(C(C)(C)C#N)cc2)c2c3cc(-c4cnc5ccccc5c4)ccc3ncc21 |  | 10 µM | 81% |
| Brc1cnc(Nc2cccc(CN3CCOCC3)c2)nc1NCCc1c[nH]cn1 | radiometric | 1 µM | 3% |
| Cc1ccc(Nc2nccc(N(C)c3ccc4c(C)n(C)nc4c3)n2)cc1S(N)(=O)=O |  | 0.5 µM | 98% |
